Assay results taken from ChEMBL document CHEMBL2062417, “Biotinylated quercetin as an intrinsic photoaffinity proteomics probe for the identification of quercetin target proteins” (Bioorg Med Chem, 2011).
Activity calls are given as the source filed them. The rule behind the calls is not given here.

Key:
Jurkat [1] = experiment: Binding affinity to quercetin binding protein in human Jurkat cells at 150 uM followed by UV irradiation for 30 mins with Wood's glass filtered medium pressure mercury arc light after cell lysis measured after denaturing wash by Western blotting based pull down assay in presence of heat shock
Procedure, shortened: (§1)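 Streptavidin pull-downs from heat-shocked, BioQ-treated (150 μM), UV-irradiated Jurkat cells received a 2% SDS wash. Proteins were transferred from SDS gels to nitrocellulose and blocked overnight in 3% BSA at 4 °C. Blots were probed 1 h with HRP-conjugated anti-biotin antibody and developed with 4-chloro-1-naphthol/0.01% H2O2, with no-UV and no-probe controls.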

[2] = biological target: T1, Ubiquitin-like modifier-activating enzyme 1 (Homo sapiens) (UniProt P22314); experiment: Binding affinity to UBA1 in human Jurkat cells at 150 uM followed by UV irradiation for 30 mins with Wood's glass filtered medium pressure mercury arc light prior to cell lysis measured after denaturing wash by SDS-PAGE based pull down assay
T1 sequence (whole entry): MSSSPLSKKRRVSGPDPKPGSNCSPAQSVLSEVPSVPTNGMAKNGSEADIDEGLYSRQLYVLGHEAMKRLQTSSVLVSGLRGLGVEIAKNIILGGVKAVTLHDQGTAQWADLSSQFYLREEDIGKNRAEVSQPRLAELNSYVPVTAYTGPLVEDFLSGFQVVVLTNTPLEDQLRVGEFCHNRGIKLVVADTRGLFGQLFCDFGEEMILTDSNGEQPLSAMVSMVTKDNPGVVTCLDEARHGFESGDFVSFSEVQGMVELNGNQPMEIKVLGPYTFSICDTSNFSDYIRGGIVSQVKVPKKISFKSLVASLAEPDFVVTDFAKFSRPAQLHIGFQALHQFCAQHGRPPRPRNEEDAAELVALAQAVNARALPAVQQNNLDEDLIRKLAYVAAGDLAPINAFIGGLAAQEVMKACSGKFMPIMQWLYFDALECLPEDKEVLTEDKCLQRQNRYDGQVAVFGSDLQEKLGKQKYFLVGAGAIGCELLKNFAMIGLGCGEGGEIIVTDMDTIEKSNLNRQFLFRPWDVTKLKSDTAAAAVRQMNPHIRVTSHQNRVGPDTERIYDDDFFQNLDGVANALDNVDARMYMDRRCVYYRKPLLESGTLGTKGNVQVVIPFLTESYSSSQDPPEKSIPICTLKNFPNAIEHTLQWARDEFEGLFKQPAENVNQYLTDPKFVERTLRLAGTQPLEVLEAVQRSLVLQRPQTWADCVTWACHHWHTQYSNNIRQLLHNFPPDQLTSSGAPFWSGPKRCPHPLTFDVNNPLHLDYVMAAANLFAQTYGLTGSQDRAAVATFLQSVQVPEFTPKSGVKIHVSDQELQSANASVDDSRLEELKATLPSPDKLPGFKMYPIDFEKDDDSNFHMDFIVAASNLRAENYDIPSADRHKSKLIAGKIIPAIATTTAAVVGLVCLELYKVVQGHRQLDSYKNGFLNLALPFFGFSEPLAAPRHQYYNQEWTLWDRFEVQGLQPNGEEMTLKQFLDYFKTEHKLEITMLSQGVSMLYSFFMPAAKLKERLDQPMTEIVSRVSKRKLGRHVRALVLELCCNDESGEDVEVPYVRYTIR
Procedure, shortened: (§2)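 Jurkat cells were grown in RPMI with 10% FBS (about 15×10^6 cells) and treated 2 h with 150 μM BioQ in 3% aqueous DMSO. They were heat-shocked at 43 °C for 30 min, recovered 1 h at 37 °C, and UV-irradiated (320–400 nm, peak 365 nm, 30 min, 4 °C) before or after sonication lysis. Streptavidin-agarose capture ran 1 h. Beads were washed ≥3× with lysis buffer or 2% SDS Tris pH 7.4, boiled, run on 12% SDS-PAGE and silver-stained.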

Jurkat [3] = experiment: Binding affinity to quercetin binding protein in human Jurkat cells at 150 uM followed by UV irradiation for 30 mins with Wood's glass filtered medium pressure mercury arc light before cell lysis measured after denaturing wash by Western blotting based pull down assay in presence of heat shock; procedure, shortened: as §1
Jurkat [4] = experiment: Binding affinity to quercetin binding protein in human Jurkat cells at 150 uM followed by UV irradiation for 30 mins with Wood's glass filtered medium pressure mercury arc light before cell lysis measured after denaturing wash by SDS-PAGE based pull down assay; procedure, shortened: as §2
Jurkat [5] = experiment: Binding affinity to quercetin binding protein in human Jurkat cells at 150 uM followed by UV irradiation for 30 mins with Wood's glass filtered medium pressure mercury arc light after cell lysis by SDS-PAGE based pull down assay; procedure, shortened: as §2
[6] = biological target: Actin, cytoplasmic 1 (Homo sapiens) (UniProt P60709); experiment: Binding affinity to ACTB in human Jurkat cells at 150 uM followed by UV irradiation for 30 mins with Wood's glass filtered medium pressure mercury arc light prior to cell lysis measured after denaturing wash by SDS-PAGE based pull down assay; procedure, shortened: as §2
[7] = biological target: Casein kinase II subunit beta (Homo sapiens) (UniProt P67870); experiment: Binding affinity to CK2beta at 150 uM followed by UV irradiation for 30 mins with Wood's glass filtered medium pressure mercury arc light by SDS-PAGE based pull down assay
Procedure, shortened: (§3)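 CK2 (17.5–70 nM) was mixed with 150 μM BioQ in 400 μL 10 mM PBS pH 7.2 with protease inhibitors, with or without 10 mM MgCl2 and 2 μM ATP. Samples were irradiated 30 min on ice (320–400 nm, peak 365 nm) or left unirradiated. Capture was on streptavidin agarose for 1 h, with washes in lysis buffer or 2% SDS Tris buffer, then boiling, SDS-PAGE and silver staining.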

[8] = biological target: Heat shock-related 70 kDa protein 2 (Homo sapiens) (UniProt P54652); experiment: Binding affinity to HSPA2 in human Jurkat cells at 150 uM followed by UV irradiation for 30 mins with Wood's glass filtered medium pressure mercury arc light prior to cell lysis measured after denaturing wash by LC-MS/MS based pull down assay
Procedure, shortened: (§4)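 Silver-stained bands from cells irradiated before lysis were excised, destained, reduced with 10 mM DTT, alkylated with 50 mM iodoacetamide and digested with trypsin overnight. Peptides were extracted in 1% TFA/50% acetonitrile. Nano-C18 LC used a 2–50% acetonitrile gradient with 0.1% formic acid over 50 min at 260 nL/min, followed by MS/MS identification.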

[9] = biological target: ATP synthase F(1) complex subunit beta, mitochondrial (Homo sapiens) (UniProt P06576); experiment: Binding affinity to ATP5B in human Jurkat cells at 150 uM followed by UV irradiation for 30 mins with Wood's glass filtered medium pressure mercury arc light prior to cell lysis measured after denaturing wash by LC-MS/MS based pull down assay; procedure, shortened: as §4
Homo sapiens = organism: Homo sapiens; experiment: Binding affinity to CK2 at 150 uM after 30 mins by silver staining based pull down assay; procedure, shortened: as §3

Sequence of Heat shock-related 70 kDa protein 2 (Homo sapiens) (P54652 whole entry): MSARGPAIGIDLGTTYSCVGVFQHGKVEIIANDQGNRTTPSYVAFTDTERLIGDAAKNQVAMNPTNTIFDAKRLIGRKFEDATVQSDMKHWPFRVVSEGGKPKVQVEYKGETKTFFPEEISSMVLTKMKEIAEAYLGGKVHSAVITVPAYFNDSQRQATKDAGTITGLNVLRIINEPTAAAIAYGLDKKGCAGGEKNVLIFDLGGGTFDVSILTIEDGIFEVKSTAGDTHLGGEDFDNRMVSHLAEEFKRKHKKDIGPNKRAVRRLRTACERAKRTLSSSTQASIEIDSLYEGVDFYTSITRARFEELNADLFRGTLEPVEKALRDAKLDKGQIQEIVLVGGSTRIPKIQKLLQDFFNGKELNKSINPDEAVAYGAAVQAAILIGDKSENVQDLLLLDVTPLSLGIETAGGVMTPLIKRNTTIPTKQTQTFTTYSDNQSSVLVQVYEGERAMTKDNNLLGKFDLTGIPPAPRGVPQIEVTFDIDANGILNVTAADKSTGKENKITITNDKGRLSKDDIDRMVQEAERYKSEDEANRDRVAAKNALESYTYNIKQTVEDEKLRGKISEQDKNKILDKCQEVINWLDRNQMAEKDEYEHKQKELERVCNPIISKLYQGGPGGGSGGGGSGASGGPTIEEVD
Sequence of Casein kinase II subunit beta (Homo sapiens) (P67870 whole entry): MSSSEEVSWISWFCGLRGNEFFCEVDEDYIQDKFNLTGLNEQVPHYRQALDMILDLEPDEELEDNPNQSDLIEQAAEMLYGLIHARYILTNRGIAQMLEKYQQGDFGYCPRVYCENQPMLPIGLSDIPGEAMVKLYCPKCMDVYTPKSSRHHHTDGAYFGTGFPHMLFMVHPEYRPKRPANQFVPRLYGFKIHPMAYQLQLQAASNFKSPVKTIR
Sequence of ATP synthase F(1) complex subunit beta, mitochondrial (Homo sapiens) (P06576 whole entry, one chain of several): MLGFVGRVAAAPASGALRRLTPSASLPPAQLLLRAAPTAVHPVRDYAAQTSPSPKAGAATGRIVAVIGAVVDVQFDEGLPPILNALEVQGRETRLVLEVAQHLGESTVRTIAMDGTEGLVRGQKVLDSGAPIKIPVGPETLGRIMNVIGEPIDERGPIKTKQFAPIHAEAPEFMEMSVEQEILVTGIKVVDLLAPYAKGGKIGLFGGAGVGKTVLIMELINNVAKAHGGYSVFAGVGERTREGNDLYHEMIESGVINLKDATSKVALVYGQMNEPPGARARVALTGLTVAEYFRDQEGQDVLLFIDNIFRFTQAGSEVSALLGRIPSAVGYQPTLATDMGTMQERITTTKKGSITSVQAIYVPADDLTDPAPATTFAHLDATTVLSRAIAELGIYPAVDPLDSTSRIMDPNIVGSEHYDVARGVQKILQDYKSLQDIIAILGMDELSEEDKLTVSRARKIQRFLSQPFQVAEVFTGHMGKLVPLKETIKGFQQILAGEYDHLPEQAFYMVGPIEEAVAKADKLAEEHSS

Activity [2]: Active
Activity [6]: Active
Activity [7]: Active
Activity [8]: Active
Activity [9]: Active
Activity (Homo sapiens): inactive
Compound: O=C(CCCC[C@@H]1SC[C@@H]2NC(=O)N[C@@H]21)NCCOCCOCCNC(=O)COc1cc(O)c2c(=O)c(O)c(-c3ccc(O)c(O)c3)oc2c1
Activity (Jurkat [1]): Active
Activity (Jurkat [3]): Active
Activity (Jurkat [4]): Active
Activity (Jurkat [5]): Active
